# Screening data: PubChem, several laboratories
# STAT3 blocker = inhibitors of IL-6 induced STAT3 signaling. U3A cells, IL-6 STAT3-luciferase reporter, luminescence; host cell line lacks STAT1. inhibition, % at 5.5 µM. 190,000 compounds, 0.89% hits;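 active = inhibition above the mean inhibition across all screened compounds plus 3 SD, cut at about 44% in these data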;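 also: 0% = DMSO only wells and 100% = 100 µM nifuroxazide control wells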
# STAT1 blocker = inhibitors of IFN-gamma induced STAT1 signaling | NIH 3T3 STAT1-luciferase reporter, luminescence | inhibition, % at 5.5 µM | 200,000 compounds, 0.35% hits | AID 920;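 active = inhibition above a set limit, the mean inhibition across all tested compounds plus 3 SD, cut at about 34% in these data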;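 also: 0% = IFN-gamma with DMSO and 100% = IFN-gamma with 300 µM nifuroxazide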
# C8 TRAIL sens = caspase-8 TRAIL sensitization; NB7+C8 cells + TRAIL, ATPlite viability luminescence; inhibition (viability loss, TRAIL sensitization), % at 10 µM; 360,000 compounds, 1% hits; AID 624354;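 active = compounds causing at least 50% loss of cell viability in the single-dose screen, relative to plate controls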
# HSP90 refold inh = blocks HSP90-mediated luciferase refolding in reticulocyte lysate; Rabbit reticulocyte lysate, luciferase refolding luminescence, 3 h; inhibition, % at 5.6 µM; 290,000 compounds, 0.91% hits; AID 1789;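 active = inhibition above the screen-wide mean plus 3 SD, computed separately per campaign, cut at about 16% in these data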;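 also: 0% = DMSO wells and 100% = 60 µM geldanamycin wells; inhibitors lower the luminescence because luciferase stays unfolded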
# PPC-1+TRAIL kill = compounds killing PPC-1 cancer cells with TRAIL present (potentiator screen, no TRAIL-free arm) | PPC-1 cells + TRAIL, ATPLite viability luminescence | cell killing (% activity), % at 4 µM or 5 µM | 220,000 compounds, 0.41% hits | AID 1443;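 active = cell killing above 50% in the first pass at 4 µM, then a duplicate retest at 5 µM averaging 50% or more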;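 also: plate controls were cells with TRAIL plus DMSO for no effect and medium-only wells lacking cells for full effect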
# STAT3 act = activators of IL-6 induced STAT3 signaling | AID 871 | 190,000 compounds, 0.91% hits | activation (% of control), % at 5.6 µM | U3A cells, IL-6 STAT3-luciferase reporter, luminescence; 100% = signal with IL-6 EC80 alone;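 active = activation above the screen-wide mean of compound activation plus 3 SD, cut at about 130% in these data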;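 also: 0% = background luminescence of wells with medium and substrate only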
#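 Material: STAT3-luciferase reporter U3A cells; Probe or stimulus: IL-6 (33 ng/mL); Incubation: compound pre-incubation 1 h before IL-6, then 6 h stimulation at 37 °C; Technique: luminescence from STAT3-driven luciferase reporter; Evaluation: % activation versus median of IL-6-stimulated wells; Controls: IL-6-only high control.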
# HSP90 confirm = HSP90 inhibition, confirmation assay | shares compounds with HSP90 refold inh | rabbit reticulocyte lysate, luciferase refolding luminescence, 3 h | inhibition, % at 5.9 µM | 2,300 compounds, 64% hits | AID 1846; in the data active = inhibition above about 18%;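 also: 0% = vehicle wells and 100% = reference inhibitor wells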
# FLuc counter = blocks native firefly luciferase in HSP90 counter-screen | shares compounds with HSP90 refold inh | purified native firefly luciferase, luminescence | inhibition, % at 5.9 µM | 2,300 compounds, 48% hits | AID 1847;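 active = inhibition above the mean inhibition of all tested sample wells plus 3 SD, cut at about 10% in these data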;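 also: 0% = DMSO with luciferase and 100% = wells lacking luciferase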
# Target sequence (P08659 whole entry, looked up): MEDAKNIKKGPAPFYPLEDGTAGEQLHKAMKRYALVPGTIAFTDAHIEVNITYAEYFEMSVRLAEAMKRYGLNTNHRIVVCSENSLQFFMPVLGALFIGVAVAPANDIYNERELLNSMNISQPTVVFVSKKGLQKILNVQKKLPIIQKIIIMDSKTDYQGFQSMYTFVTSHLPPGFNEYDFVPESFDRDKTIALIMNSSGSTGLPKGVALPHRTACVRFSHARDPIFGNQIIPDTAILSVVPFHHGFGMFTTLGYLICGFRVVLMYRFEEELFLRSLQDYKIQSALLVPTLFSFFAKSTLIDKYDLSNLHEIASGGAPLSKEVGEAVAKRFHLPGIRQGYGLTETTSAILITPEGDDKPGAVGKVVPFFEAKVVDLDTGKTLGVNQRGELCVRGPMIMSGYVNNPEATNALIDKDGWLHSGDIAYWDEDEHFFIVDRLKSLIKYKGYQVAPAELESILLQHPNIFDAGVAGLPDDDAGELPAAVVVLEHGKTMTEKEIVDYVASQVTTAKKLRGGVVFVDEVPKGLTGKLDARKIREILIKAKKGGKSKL
# Active calls of the source: *; nt = no result shown. This is a sample that favours compounds with a hit; in the whole collection about 2.3% have one here.
SMILES,STAT3 blocker,STAT1 blocker,C8 TRAIL sens,HSP90 refold inh,PPC-1+TRAIL kill,STAT3 act,HSP90 confirm,FLuc counter
O=C(CNC(=O)c1ccc(Cl)cc1)OCC(=O)N1CCCC1,6,12,-12,19*,9,97,-4,-8
COc1ccc(Cl)cc1NC(=O)CCc1nc(-c2ccccc2F)no1,12,0,-5,27*,0,90,1,-3
CCOC(=O)C(=O)Nc1cc(C(=O)OC)cc(C(=O)OC)c1,2,-9,0,3,8,100,nt,nt
O=C(Nc1cccc(O)c1)c1cc(-c2ccc3c(c2)OCO3)on1,nt,nt,92*,68*,nt,nt,92*,85*
CC(=O)c1cc(-c2ccccc2)n(CCC(=O)NC2CCCCC2)c1C,2,6,-9,27*,17,98,1,-4
Cn1c(=O)cc(SCC(=O)NCc2ccco2)c2ccccc21,16,-4,-27,2,-6,90,nt,nt
COc1ccc(OC)c(C(=O)c2ccc(C(=O)Nc3ccc4ccccc4c3)cc2)c1,-1,-2,38,1,18,102,nt,nt
COC(=O)c1ccc(NC(=O)C(=O)c2cccn2C)cc1,79*,47*,62*,26*,18,36,59*,42*
Cc1ccc(C2CC(c3ccco3)n3ncnc3N2)cc1 (centres undefined),6,7,-6,4,28,99,nt,nt
COc1ccc(C(O)P(=O)(OCCC(C)C)c2ccc(N(C)C)cc2)cc1OC (centres undefined),nt,nt,-1,1,-22,nt,nt,nt
O=S(=O)(Cc1ccccc1)N(O)c1ccccc1,nt,nt,10,88*,nt,nt,92*,0
COC(=O)c1sc(NC(=O)c2oc3ccccc3c2C)nc1C,-30,-48,-6,55*,-7,128,35*,-24
COc1ccc(-c2cc3c(=O)n(CC(=O)NCCCN4CCN(Cc5ccccc5)CC4)ncn3n2)cc1,nt,nt,80*,26*,nt,nt,51*,35*
Cn1cc(C(=O)C(=O)N2CCCc3ccccc32)c2ccccc21,23,6,3,0,nt,87,nt,nt
CCC(C)(C)NC(=O)c1cc(C(=O)OC)cc([N+](=O)[O-])c1,4,-4,-8,-2,12,101,nt,nt
CCOc1cccc2cc(-c3csc(NC(=O)CCC(=O)NCCCN4CCC(C)CC4)n3)c(=O)oc12,-26,-57,nt,-3,44,123,nt,nt
S=C(c1nc2ccccc2[nH]1)N1CCOCC1,1,-4,-11,-2,40,100,nt,nt
O=C1c2ccccc2S(=O)(=O)N1Cc1nc2ccccc2s1,61*,52*,38,37*,23,50,21*,-5
COC(=O)c1cccc(NC(=O)c2cccc(-n3cnnn3)c2)c1,nt,nt,-9,nt,nt,nt,nt,nt
Cc1ccccc1/C=C\c1nc2ccccc2c(=O)[nH]1,21,-22,35,-1,32,84,nt,nt
O=C(/C=C/c1ccc([N+](=O)[O-])cc1)NCc1ccccn1,-2,-10,23,-2,22,106,nt,nt
C/C(=N\NC(=O)c1ccc(Cl)cc1)c1cccc(NC(=O)c2cccnc2)c1,3,-4,41,-1,30,98,nt,nt
Cc1ccc(NC(=S)Nc2cccc3ccccc23)cc1,nt,nt,13,-1,nt,nt,nt,nt
CC(C)(C)c1ccc(-c2nc(-c3ccncc3)no2)cc1,41,-33,19,20*,3,69,33*,32*
Cc1ccc2c(c1)N(C(=O)CCC(=O)NCc1ccccc1)CC(C)O2 (centres undefined),nt,nt,-8,-3,nt,nt,nt,nt
SMILES,STAT3 blocker,STAT1 blocker,C8 TRAIL sens,HSP90 refold inh,PPC-1+TRAIL kill,STAT3 act,HSP90 confirm,FLuc counter
COc1ccc(CNC(=O)COC(=O)c2ccco2)cc1,18,6,-6,51*,8,88,-7,-9
Cc1cc2cc3c(cc2nc1SCC(=O)N1CCCC1)OCCO3,nt,nt,-3,-2,nt,nt,nt,nt
N#CC1=C2C=CC=CN2CC1=O,-11,-49,1,20*,12,112,4,-2
COc1ccc(NC(=O)Nc2nc(C(N)CC(C)C)cs2)cc1 (centres undefined),nt,nt,7,nt,nt,nt,nt,nt
CCOc1ccc(Nc2nc(-c3sc(N)nc3C)cs2)cc1,nt,nt,3,20*,nt,nt,1,-21
CC(C)(C)C(=O)Nc1ccc(-c2cc3cc(Cl)ccc3o2)cc1,nt,nt,26,40*,28,nt,24*,12*
CC1CCCN(C(=O)CSc2nnc(-c3c[nH]c4ccccc34)o2)C1 (centres undefined),7,-5,-3,38*,12,96,-5,-17
Cc1cc2nc(-c3ccc[nH]c3=O)[nH]c2cc1C,nt,nt,90*,68*,nt,nt,80*,65*
Cc1c(C(=O)N2CCN(c3ccc([N+](=O)[O-])cc3)CC2)oc2ccccc12,nt,nt,3,nt,nt,nt,nt,nt
CC(C)(C)OC(=O)N1Cc2ccccc2C[C@H]1C(=O)NCC(=O)Nc1ccc2c(c1)OCCO2,nt,nt,-19,32*,nt,nt,52*,69*
O=C1Nc2ccc(Br)cc2/C1=C/C(=O)c1ccc2c(c1)OCO2,nt,nt,38,4,4,nt,nt,nt
O=C(CC(Nc1ccc(Cl)cc1Cl)C(=O)O)c1ccccc1 (centres undefined),nt,nt,25,25*,3,nt,76*,74*
COc1cccc(-c2nnn(CC(=O)O)n2)c1,4,1,1,3,15,100,nt,nt
CC(=O)CSc1ccc(-c2nc3cc(C)c(C)cc3[nH]2)cn1,103*,85*,78*,69*,nt,14,91*,57*
CCOc1ccccc1C=C1CCc2ccccc2C1=O,nt,nt,4,nt,nt,nt,nt,nt
COc1ccccc1Nc1nc2nonc2[nH]c1=O,-14,-4,2,3,18,115,nt,nt
O=C1c2ccccc2C(=O)c2c1cccc2N1CCCC1,-21,-3,10,2,22,118,nt,nt
COCCn1c(C)cc(C(=O)COC(=O)C23CC4CC(CC(O)(C4)C2)C3)c1C,34,-27,4,35*,6,79,46*,33*
Cc1cccc(CCN(C(=O)Cc2cccs2)C(C(=O)NC2CCCCC2)c2cccnc2)c1 (centres undefined),-15,4,-1,25*,19,115,2,-4
COc1cccc(NC(=O)C2(C)CCN2Cc2ccc(SC)cc2)c1 (centres undefined),nt,nt,-8,nt,nt,nt,nt,nt
CCOC(=O)N1CCC(N2C(=O)c3ccccc3C2Nc2ccc3c(C)cc(=O)oc3c2)CC1 (centres undefined),4,-2,3,18*,22,101,2,0
CCOC(=O)C1(Cc2cccc(F)c2)CCN(Cc2ccon2)CC1,4,12,-6,2,-14,102,nt,nt
Cc1ccccc1Nc1nc(-c2sc(NC(=O)c3cccc(Cl)c3)nc2C)cs1,-2,-15,nt,78*,8,102,52*,-6
CC(=O)c1sc(NC(=O)c2ccc(C)c(C)c2)nc1C,33,-50,33,9,-9,75,nt,nt
